The record followed here is ChEMBL document CHEMBL4130501 (Eur J Med Chem, 2017).

Active and inactive are the calls of the source. The rule behind the calls is not given here.

The nature of data set [1]: Antioxidant activity assessed as DPPH radical scavenging activity incubated for 60 mins under dark condition by spectrophotometry. Format: functional. In outline: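 DPPH radical scavenging was measured, and the IC50 was taken as the compound concentration giving 50% scavenging.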
In data set [2] the target is T1, Cholinesterase (Homo sapiens, UniProt P06276). The data set is described as follows: Inhibition of BuChE (unknown origin) at 500 nM pre-incubated for 20 mins before S-Butyrylthiocholine iodide substrate addition by Ellman reagent based spectrophotometry. Put shortly:
(§1)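 Cholinesterase inhibition was tested with the compound at 500 nM and reported as percent inhibition, mean ± SEM.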

Data set [3] is described as follows: Inhibition of AChE (unknown origin) at 500 nM pre-incubated for 20 mins before acetylthiocholine iodide substrate addition by Ellman reagent based spectrophotometry. Particulars: Homo sapiens. In outline: as §1
In data set [4] the target is T1, Cholinesterase. The data set can be described thus: Inhibition of BuChE (unknown origin) pre-incubated for 20 mins before S-Butyrylthiocholine iodide substrate addition by Ellman reagent based spectrophotometry.
Data set [5] deals with Amyloid-beta precursor protein (Homo sapiens) (UniProt P05067). The data set can be described thus: Inhibition of self-induced amyloid beta (1 to 42) (unknown origin) aggregation at 10 uM after 24 hrs by thioflavin T-based fluorometric assay relative to control. Put shortly:
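Self-mediated Aβ1-42 aggregation was followed by thioflavin-T fluorescence with 10 µM inhibitor present. Percent inhibition was reported as mean ± SEM.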

The subject of data set [6] is HT-22. The data set is described as follows: Cytotoxicity in mouse HT22 cells assessed as reduction in cell viability at 30 to 100 uM incubated for 24 hrs by MTT assay. Particulars: ht-22, 24 h. It counts as cell-based. Put shortly: (§2)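 Mouse HT22 cells were exposed to compounds at 30, 50 and 100 µM for 24 h. Viability was read by colorimetric MTT assay and compared with untreated control cells (n = 3).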

The subject of data set [7] is HT-22. The data set is described as follows: Neuroprotective activity against glutamate-induced cytotoxicity in mouse HT22 cells assessed as increase cell viability at 3 to 30 uM pre-incubated for 30 mins before glutamate stimulation for 24 hrs by MTT assay. Format: functional, cell-based. In outline:
(§3)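 HT22 cells were pretreated for 30 min with compounds at 3, 10 or 30 µM, then exposed to […] glutamate for 24 h. Viability was read by MTT (n = 3) and compared against the glutamate-only group and the control.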

For data set [8], the system named is HT-22. The data set is described as follows: Cytotoxicity in mouse HT22 cells assessed as reduction in cell viability at 30 uM incubated for 24 hrs by MTT assay. It counts as cell-based. Particulars: ht-22, 24 h. In outline: as §2
Data set [9] deals with HT-22. The data set can be described thus: Neuroprotective activity against glutamate-induced cytotoxicity in mouse HT22 cells assessed as increase cell viability at 10 uM pre-incubated for 30 mins before glutamate stimulation for 24 hrs by MTT assay. It counts as functional, cell-based. In outline: as §3
The nature of data set [10]: Permeability at 100 ug/ml incubated for 10 hrs by PAMPA method. To be noted: read-out: Peff. It counts as ADME. In outline:
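Passive BBB permeation was measured by PAMPA-BBB through an artificial lipid membrane, with Pe given in 10^-6 cm s^-1. Classification: Pe > 4.7 is CNS+, 4.7 to 1.8 is uncertain, and Pe < 1.8 is CNS−.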

Data set [11] is described as follows: Metal chelating activity against Cupric ions assessed as induction of isosbestic shift of maximum absorption upon addition of CuCl2 at 10 uM incubated for 30 mins UV-Vis spectrophotometry.
The subject of data set [12] is HT-22. The data set is described as follows: Neuroprotective activity against glutamate-induced cytotoxicity in mouse HT22 cells assessed as increase cell viability at 30 uM pre-incubated for 30 mins before glutamate stimulation for 24 hrs by MTT assay. It counts as functional, cell-based. Put shortly:
as §3

The test system of data set [13] is HT-22. The data set is described as follows: Cytotoxicity in mouse HT22 cells assessed as reduction in cell viability at 100 uM incubated for 24 hrs by MTT assay. To be noted: ht-22, 24 h. Format: cell-based. Put shortly:
as §2

T1 sequence (P06276 whole entry): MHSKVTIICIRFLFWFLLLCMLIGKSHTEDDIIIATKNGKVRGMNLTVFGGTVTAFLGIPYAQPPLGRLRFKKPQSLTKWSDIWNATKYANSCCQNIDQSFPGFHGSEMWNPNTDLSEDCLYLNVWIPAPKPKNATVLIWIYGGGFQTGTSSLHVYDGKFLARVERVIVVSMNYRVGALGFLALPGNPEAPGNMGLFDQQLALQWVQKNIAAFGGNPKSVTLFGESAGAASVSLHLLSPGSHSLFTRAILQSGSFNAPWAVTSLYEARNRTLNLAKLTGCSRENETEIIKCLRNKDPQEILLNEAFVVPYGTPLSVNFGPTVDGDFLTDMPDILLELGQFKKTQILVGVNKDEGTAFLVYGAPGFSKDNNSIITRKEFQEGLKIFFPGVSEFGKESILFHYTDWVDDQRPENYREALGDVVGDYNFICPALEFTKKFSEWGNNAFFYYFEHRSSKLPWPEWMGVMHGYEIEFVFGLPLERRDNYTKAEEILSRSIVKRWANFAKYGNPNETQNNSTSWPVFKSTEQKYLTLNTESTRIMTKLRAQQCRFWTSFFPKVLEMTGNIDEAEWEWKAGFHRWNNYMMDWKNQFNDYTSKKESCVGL
Sequence of Amyloid-beta precursor protein (Homo sapiens) (P05067 whole entry): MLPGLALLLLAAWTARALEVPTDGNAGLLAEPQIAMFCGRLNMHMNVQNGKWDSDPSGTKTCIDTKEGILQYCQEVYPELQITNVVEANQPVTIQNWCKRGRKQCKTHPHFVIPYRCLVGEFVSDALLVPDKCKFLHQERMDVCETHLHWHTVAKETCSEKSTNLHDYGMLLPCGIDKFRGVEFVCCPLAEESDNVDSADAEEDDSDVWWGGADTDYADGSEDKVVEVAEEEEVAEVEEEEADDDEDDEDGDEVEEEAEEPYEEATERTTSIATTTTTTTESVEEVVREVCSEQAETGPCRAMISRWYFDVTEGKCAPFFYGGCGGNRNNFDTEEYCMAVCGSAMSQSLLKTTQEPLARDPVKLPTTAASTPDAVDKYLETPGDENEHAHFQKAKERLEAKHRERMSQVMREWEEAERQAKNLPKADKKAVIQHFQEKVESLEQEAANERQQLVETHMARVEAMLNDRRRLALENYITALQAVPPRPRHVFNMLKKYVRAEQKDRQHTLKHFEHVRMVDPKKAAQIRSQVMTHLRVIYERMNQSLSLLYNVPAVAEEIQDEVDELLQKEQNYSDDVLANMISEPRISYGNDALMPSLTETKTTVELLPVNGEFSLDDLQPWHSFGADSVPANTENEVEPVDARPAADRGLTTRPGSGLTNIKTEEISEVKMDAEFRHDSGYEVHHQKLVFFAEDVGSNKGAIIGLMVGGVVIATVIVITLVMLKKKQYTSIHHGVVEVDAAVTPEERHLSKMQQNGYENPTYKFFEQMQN

Take `Cc1c(C)c2c(c(C)c1O)CCC(C)(C(=O)O)O2` (stereo unspecified) [TROLOX]: in data set [1], the IC50 worked out at 23.5 µM.
As for `CCN(C)C(=O)Oc1cccc(NC(=O)c2cc(=O)c3ccccc3o2)c1`, the values for the inhibition in data set [2], in data set [3] and in [5] were 53.8%, 9.03% and 63.8%, respectively. Besides, the IC50 is 0.507 µM in [4] and more than 100 µM in data set [1]. Also, in [6], the Activity result was “Toxic”. Moreover, the outcome in [7] was inactive.
`CCN(C)C(=O)Oc1cccc(CNC(=O)c2cc(=O)c3ccccc3o2)c1`: the figures for the inhibition in data set [2], in [3] and in data set [5] were 37.1%, 12.7% and 55.2%, respectively. For the same compound, the IC50 is 0.65 µM in [4] and more than 100 µM in [1]. In addition, the Activity result in [8] is reported as “Toxic”. Moreover, the outcome in data set [9] was Active.
With `CCN(C)C(=O)Oc1cccc(NC(=O)CCCCC2CCSS2)c1` (stereo unspecified), the inhibition was 77.4% in [2], 0.51% in data set [3] and 46.3% in data set [5]. Further, the IC50 in [4] was determined as 0.356 µM; in data set [1], 4.53 µM. The Papp at 10 h, 100 ug/ml in data set [10] came out at 10.3 ×10⁻⁶ cm/s. The outcome in data set [11] was Active. Further, the Activity entry in [6] was “Non-Toxic”. Also, the outcome in [12] was inactive.
As to `CCN(C)C(=O)Oc1cccc([C@H](C)N(C)C)c1` [RIVASTIGMINE], the inhibition was found to be 30.1% in [2] and 1.92% in [3]. Moreover, in data set [10], the Papp at 10 h, 100 ug/ml came to 16.3 ×10⁻⁶ cm/s.
Turning to `CCN(C)C(=O)Oc1cccc(CNC(=O)c2cc(O)c(O)c(O)c2)c1`, the results for the inhibition in data set [2], in data set [3] and in [5] were 2.39%, 5.53% and 51.8%, respectively. Further, the IC50 in data set [1] was 12.9 µM. The Papp at 10 h, 100 ug/ml in data set [10] was 4.86 ×10⁻⁶ cm/s. For the same compound, the result in data set [11] and in data set [12] was Active. Also, in data set [6], the Activity result was “Non-Toxic”.
Turning to `CCN(C)C(=O)Oc1cccc(CCNC(=O)c2cc(O)c(O)c(O)c2)c1`, the inhibition in [2] amounted to 58.8%; in data set [3] it was 3.48%; in data set [5], 27.1%. For the same compound, the IC50 in [4] was 0.452 µM; in data set [1], 11.7 µM. The Papp at 10 h, 100 ug/ml in [10] is 5.14 ×10⁻⁶ cm/s. Also, the result in data set [11] was Active. Besides, the Activity result in [13] is given as “Toxic”. The outcome in data set [7] was inactive.
`CCN(C)C(=O)Oc1cccc(NC(=O)c2cc(O)c(O)c(O)c2)c1`: the inhibition in data set [2] was found to be 7.98%; in data set [3], 23.6%; in data set [5] it was 47.3%. Moreover, the IC50 in [1] amounted to 10.6 µM. For the same compound, in data set [10], the Papp at 10 h, 100 ug/ml turned out to be 3.08 ×10⁻⁶ cm/s. In addition, the outcome in data set [11] and in data set [9] was Active. Besides, the Activity entry in data set [13] is listed as “Toxic”.
In the case of `CCN(C)C(=O)Oc1cccc(CNC(=O)CCCCC2CCSS2)c1` (stereo unspecified), the values for the inhibition in data set [2], in [3] and in data set [5] were 77.3%, 3.66% and 51.8%, respectively. Moreover, the 50% inhibitory concentration (IC50) in data set [4] came to 0.378 µM; in [1] it was 4.3 µM. Further, the Papp at 10 h, 100 ug/ml in data set [10] turned out to be 27.8 ×10⁻⁶ cm/s. In addition, the outcome in data set [11] was Active. Also, in [6], the Activity result is given as “Non-Toxic”. Besides, the result in [12] was inactive.
For the compound `CCN(C)C(=O)Oc1cccc(CCNC(=O)CCCCC2CCSS2)c1` (stereo unspecified), the values for the inhibition in [2], in [3] and in [5] were 76.7%, -1.48% and 49.8%, respectively. The IC50 turned out to be 0.34 µM in data set [4] and 4.88 µM in data set [1]. Moreover, the Papp at 10 h, 100 ug/ml in data set [10] was found to be 12.1 ×10⁻⁶ cm/s. In addition, the Activity entry in data set [6] is on record as “Non-Toxic”. Moreover, the outcome in data set [12] was inactive.
As for `CCN(C)C(=O)Oc1cccc(CCNC(=O)c2cc(=O)c3ccccc3o2)c1`, the inhibition came to 49.1% in data set [2], 22.1% in data set [3] and 67.4% in data set [5]. The IC50 is 0.511 µM in [4] and more than 100 µM in data set [1]. Besides, in data set [6], the Activity entry is “Toxic”. For the same compound, the outcome in data set [7] was inactive.
